Test results: article PMC2886848 (Science (New York, N.Y.), 2009)
“Also recorded” adds a separate entry of the source.

Tests used:
BT549 cells [1] = test: protection against 1541-induced apoptosis with caspase inhibitors in BT549 cells; format: cell-based; conditions: preincubation with inhibitor 0.78 to 100 μM, then 25 μM 1541, 24 hours
Outline: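 BT549 cells (2,500) were preincubated overnight with Biotin-DEVD-FMK (caspase-3/-7 inhibitor) or Biotin-VAD-FMK (pan-caspase inhibitor) at 0.78 to 100 μM. Cells were then switched to fresh medium containing 25 μM test compound plus the same inhibitor concentration. Viability was assayed after 24 h at 37 °C.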

BT549 cells [2] = test: time course of cell viability in BT549 cells; format: cell-based; conditions: 25 μM 1541, 1541C, 1541D; 1 μM STS; 100 μM etoposide; 1541 and STS after 4 hours
Outline: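 p53-deficient BT549 breast cancer cells (2,000) were exposed to 25 μM test compound or either of two analogs, 1 μM staurosporine, 100 μM etoposide or DMSO (final 0.5%). Cell viability was assayed at 2, 4, 6, 8, 12 and 24 h.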

BT549 cells [3] = test: time course of DEVDase activity in BT549 cells; format: cell-based; conditions: 25 μM 1541, 1 μM STS
Outline: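 p53-deficient BT549 breast cancer cells (2,000) were treated with 25 μM test compound or analogs, 1 μM staurosporine, 100 μM etoposide or DMSO (final 0.5%). Executioner caspase (DEVDase) activity was measured at 2, 4, 6, 8, 12 and 24 h.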

BT549 cells [4] = test: cytochrome C release in cytoplasmic extracts of BT549 cells; format: cell-based; conditions: 25 μM 1541, 1 μM STS, harvested every 3 hours
[5] = system: wild type (A3) Jurkat cells; test: cell viability of wild type; format: cell-based, human; conditions: 25 μM 1541, 1 μM STS, 100 ng/ml FasL
Outline: (§1)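 Wild-type (A3) and caspase-8-deficient (I9.2) human Jurkat cells (100,000 cells) were exposed to 25 μM test compound, 1 μM staurosporine or 100 ng/ml FasL. Cell viability was assayed every 2 hours.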

[6] = system: caspase-8 deficient Jurkat cells (I9.2); test: cell viability of caspase-8 deficient; format: cell-based, human; conditions: 25 μM 1541, 1 μM STS, 100 ng/ml FasL
Outline: as §1

[7] = system: wild type murine embryonic fibroblasts (MEF); test: histone ELISA apoptosis assay in wild type MEFs; format: cell-based; conditions: 1 μM STS, 25 μM 1541, 12 hours
Outline: (§2)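 Wild-type and Bak−/−/Bax−/− double-knockout murine embryonic fibroblasts (5,000 cells) were treated at 37 °C with 1 μM staurosporine, 25 μM test compound or DMSO (final 0.5%). Apoptosis was measured after 12 h by histone sandwich ELISA on lysates, which detects histone solubilisation from DNA fragmentation.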

[8] = system: Bak−/−/Bax−/− double knockout (DKO MEFs); test: histone ELISA apoptosis assay in Bak−/−/Bax−/− DKO MEFs; format: cell-based, murine; conditions: 1 μM STS, 25 μM 1541, 12 hours
Outline: as §2

procaspase-3 [9] = target: T1, procaspase-3 (Homo sapiens, UniProt P42574); test: procaspase-3 autoproteolytic activation, fluorogenic Ac-DEVD-AFC activity assay; format: biochemical
T1 sequence (P42574 1-277): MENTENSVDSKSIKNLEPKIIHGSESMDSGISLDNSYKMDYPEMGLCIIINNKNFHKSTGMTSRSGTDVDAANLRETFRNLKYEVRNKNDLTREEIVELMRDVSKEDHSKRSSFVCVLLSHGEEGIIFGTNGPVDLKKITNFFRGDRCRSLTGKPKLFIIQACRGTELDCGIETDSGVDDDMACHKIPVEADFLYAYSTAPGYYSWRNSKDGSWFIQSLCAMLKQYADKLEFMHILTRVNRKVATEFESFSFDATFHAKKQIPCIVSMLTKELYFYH

procaspase-7 = procaspase-7 activation, fluorogenic Ac-DEVD-AFC activity assay; format: biochemical; conditions: procaspase-7 100 nM; 1 nM granzyme B, 25 μM 1541 or 100 μM PAC-1
Outline: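 Procaspase-7 (100 nM) was incubated at 37 °C with 1 nM granzyme B, DMSO, 100 μM reference procaspase activator or 25 μM test compound. Activity was sampled every 20 minutes by adding fluorogenic substrate Ac-DEVD-AFC.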

C163A procaspase-3 = test: cleavage of inactive C163A procaspase-3 by granzyme B; format: biochemical; conditions: C163A 250 nM, granzyme B 0.5 nM, alone or with 1541 25 μM
[10] = system: procaspase-3 mutants (S198A, T199A and S205A); test: activation of procaspase-3 alanine mutants; format: biochemical; conditions: 5 hours, 25 μM 1541 or 1 nM granzyme B, 37 °C
Outline: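 Wild-type procaspase-3 and active-site alanine mutants (S198A, T199A, S205A), chosen by alanine scanning near the active site, were incubated 5 h at 37 °C with 25 μM test compound, 1 nM granzyme B or DMSO. Activation was sampled by kinetic assays started with fluorogenic substrate Ac-DEVD-AFC.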

procaspase-6 [11] = target: T2, procaspase-6 (Homo sapiens, UniProt P55212); conditions: cited from earlier work
T2 sequence (P55212 1-293): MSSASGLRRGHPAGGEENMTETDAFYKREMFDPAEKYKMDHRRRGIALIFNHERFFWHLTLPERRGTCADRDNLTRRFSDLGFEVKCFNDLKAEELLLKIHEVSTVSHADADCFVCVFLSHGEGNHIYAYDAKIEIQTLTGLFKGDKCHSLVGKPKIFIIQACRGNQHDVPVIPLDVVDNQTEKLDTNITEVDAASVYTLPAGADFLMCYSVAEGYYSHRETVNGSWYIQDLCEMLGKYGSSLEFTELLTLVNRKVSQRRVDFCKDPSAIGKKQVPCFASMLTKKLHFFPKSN

procaspase-6 [12] = target: T2, procaspase-6; test: procaspase-6 activation, fluorogenic Ac-VEID-AFC activity assay; format: biochemical
procaspase-3 [13] = target: T1, procaspase-3; conditions: caused through chelation of inhibitory zinc ion in some assay buffers; cited from earlier work

Q: With DEVD-FMK as the molecule, how does the “block of 1541-induced apoptosis (in words)” value (BT549 cells [1]) read?
A: completely blocked apoptosis

Q: Which “induction of apoptosis / cell death in BT549 (in words)” value (BT549 cells [2]) does the source give for `COc1cc([C@@H]2c3cc4c(cc3[C@@H](O[C@@H]3O[C@@H]5CO[C@@H](C)O[C@H]5[C@H](O)[C@H]3O)[C@H]3COC(=O)[C@H]23)OCO4)cc(OC)c1O` [etoposide] here?
A: much slower apoptosis

Q: For `CN[C@@H]1C[C@H]2O[C@@](C)([C@@H]1OC)n1c3ccccc3c3c4c(c5c6ccccc6n2c5c31)C(=O)NC4` [STS, staurosporine], which “induction of apoptosis / cell death in BT549 (in words)” value (BT549 cells [2]) is on record?
A: near complete apoptosis

Q: What about the “DEVDase activity in BT549 (in words)” value (BT549 cells [3]) of the same molecule?
A: significantly higher

Q: What about the “time of peak DEVDase activity” value (BT549 cells [3]) of the same molecule?
A: 8 h

Q: What about the “mitochondrial cytochrome C release (in words)” value (BT549 cells [4]) of the same molecule?
A: much greater and more rapid mitochondrial cytochrome C release

Q: What about the “apoptosis in wild type Jurkat cells (in words)” value [5] of the same molecule?
A: comparable to 1541

Q: And the “apoptosis in caspase-8 deficient Jurkat cells (in words)” value [6]?
A: somewhat slower

Q: And the “apoptosis in wild type MEFs (in words)” value [7]?
A: susceptible

Q: And the “apoptosis in DKO MEFs (in words)” value [8]?
A: completely resistant

Q: Which “time to full activation of the zymogen” value (procaspase-3 [9]; 1 nM granzyme B, procaspase-3 100 nM) does the source give for “granzyme B: a natural proteolytic activator of procaspase-3” here?
A: ≤ 90 min

Q: And the “activation of procaspase-7 (in words)” value (procaspase-7)?
A: robustly activated and fully processed

Q: And the “cleavage of C163A procaspase-3 after 30 minutes” value (C163A procaspase-3)?
A: ~ 10%

Q: What about the “cleavage of C163A procaspase-3 after 60 minutes” value (C163A procaspase-3) of the same molecule?
A: 20%

Q: What about the “activation of S198A, T199A and S205A procaspase-3 (in words)” value [10] of the same molecule?
A: efficiently activated; also recorded: wild type activity

Q: What about the “activation of procaspase-6 by granzyme B (in words)” value (procaspase-6 [11]) of the same molecule?
A: resistant

Q: Which results are given for `C=CCc1cccc(/C=N/NC(=O)CN2CCN(Cc3ccccc3)CC2)c1O` [PAC-1]?
A: activation of procaspase-3 (in words) (procaspase-3 [9]): no detectable increase in activity or self-proteolysis; activation of procaspase-6 (in words) (procaspase-6 [12]): no detectable increase in activity or self-proteolysis; activation of procaspase-7 (in words) (procaspase-7): no detectable increase in activity or self-proteolysis; activation of procaspase-3 seen for PAC-1 (procaspase-3 [13]): ~ 2 fold

B1: FasL: a specific inducer of the extrinsic pathway (protein, UniProt P48023 130-281, looked up)
Tumor necrosis factor ligand …: QIGHPSPPPEKKELRKVAHLTGKSNSRSMPLEWEDTYGIVLLSGVKYKKGGLVINETGLYFVYSKVYFRGQSCNNLPLSHKVYMRNSKYPQDLVMMEGKMMSYCTTGQMWARSSYLGAVFNLTSADHLYVNVSELSLVNFEESQTFFGLYKL
Q: For B1, which “apoptosis in wild type Jurkat cells (in words)” value [5] is on record?
A: active

Q: And the “apoptosis in caspase-8 deficient Jurkat cells (in words)” value [6]?
A: not in caspase-8 deficient cells
